Test results published in ChEMBL document CHEMBL4354811, “Discovery of Novel Aryl Carboxamide Derivatives as Hypoxia-Inducible Factor 1α Signaling Inhibitors with Potent Activities of Anticancer Metastasis” (J Med Chem, 2019).
The source made the active and inactive calls. No cut-off for these calls is given here.

Legend:
[1] = target: Hypoxia-inducible factor 1-alpha (Homo sapiens) (UniProt Q16665); test: Inhibition of HIF1alpha transcriptional activity in hypoxia-induced human HCCLM3 cells co-transfected with luciferase reporter plasmid containing five copies of HREs and pRL-SV40 plasmid encoding Renilla luciferase at 10 uM incubated with compound under normoxia for 1 hr followed by hypoxia induction and measured after 24 hrs by HRE-dependent dual luciferase reporter gene assay relative to control
Method in brief: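 LM3 cells co-transfected with firefly luciferase reporter carrying five HRE copies plus pRL-SV40 Renilla plasmid; after transfection treated and kept under hypoxia; firefly luminescence normalized to Renilla. Single-point inhibition rate at 10 μM; IC50 for selected compounds.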

[2] = Cytotoxicity against human HCCLM3 cells assessed as reduction in cell viability incubated for 48 hrs by MTT assay; assay type: cell-based
HCCLM3 = test: Inhibition of HIF1alpha accumulation in hypoxia-induced human HCCLM3 cells at 10 uM incubated with compound under normoxia for 1 hr followed by hypoxia induction and measured after 24 hrs by Western blot analysis; assay type: functional, cell-based
Method in brief: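 LM3 cells treated at 10 μM under hypoxia; HIF-1α protein by western blot, LW6 as reference.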

Danio rerio = organism: Danio rerio; test: Antiangiogenic activity in […]/EGFP transgenic zebrafish embryo assessed as destruction of subintestinal vessel at 0.5 uM incubated for 24 hrs by confocal microscopic method; assay type: functional, organism-based
Method in brief: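 Transgenic zebrafish with GFP-labeled vascular endothelium; embryos selected, […], exposed 24 h to 0.5 or 1 μM (DMSO vehicle, n = 10; apatinib 0.5 μM reference); SIVs imaged by confocal microscopy and counted per field; means ± SD, three independent experiments.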

Chain of Hypoxia-inducible factor 1-alpha (Homo sapiens) (Q16665 whole entry, looked up): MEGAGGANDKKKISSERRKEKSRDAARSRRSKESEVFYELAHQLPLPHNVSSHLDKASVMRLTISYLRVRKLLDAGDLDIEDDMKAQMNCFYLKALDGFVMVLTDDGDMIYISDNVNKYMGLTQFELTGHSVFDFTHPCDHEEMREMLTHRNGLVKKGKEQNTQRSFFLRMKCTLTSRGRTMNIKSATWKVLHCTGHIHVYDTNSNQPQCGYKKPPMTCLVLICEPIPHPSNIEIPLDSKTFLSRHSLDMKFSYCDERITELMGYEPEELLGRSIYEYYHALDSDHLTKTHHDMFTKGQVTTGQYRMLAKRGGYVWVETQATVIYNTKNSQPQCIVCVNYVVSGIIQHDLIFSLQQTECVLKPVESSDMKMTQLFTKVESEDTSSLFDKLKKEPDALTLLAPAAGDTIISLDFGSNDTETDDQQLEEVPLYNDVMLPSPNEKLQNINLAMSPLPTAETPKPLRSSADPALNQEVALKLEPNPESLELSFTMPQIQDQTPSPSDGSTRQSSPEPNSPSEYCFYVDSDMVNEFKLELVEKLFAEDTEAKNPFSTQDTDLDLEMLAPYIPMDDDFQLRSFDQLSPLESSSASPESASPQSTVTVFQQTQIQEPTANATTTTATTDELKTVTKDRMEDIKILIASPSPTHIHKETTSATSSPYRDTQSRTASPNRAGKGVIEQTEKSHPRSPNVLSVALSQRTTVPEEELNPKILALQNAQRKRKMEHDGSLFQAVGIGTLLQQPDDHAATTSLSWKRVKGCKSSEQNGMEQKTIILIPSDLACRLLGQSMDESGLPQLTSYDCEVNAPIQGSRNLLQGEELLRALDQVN

## O=C(NCCc1ccccc1F)c1ccc(-c2ccccc2)cn1
[1]
  inhibition: 91.4%
[2]
  CC50 at 48 h: > 50 µM

## O=C(NCCc1ccc(F)cc1)c1ccc(-c2ccccc2)cn1
[1]
  inhibition: 46.1%

## O=C(NCCc1ccncc1)c1nc(-c2ccccc2)no1
[1]
  inhibition: 36.9%

## Cc1nc(C(=O)NCCc2cccnc2)cs1
[1]
  inhibition: 2.4%

## Cc1nc(C(=O)NCCc2ccccc2Cl)cs1
[1]
  inhibition: 42.7%

## Cc1nc(C(=O)NCCc2ccncc2)cs1
[1]
  inhibition: 31.3%

## Cc1ccc(C(=O)NCCc2ccncc2)cc1
[1]
  inhibition: 3.1%

## O=C(NCCc1ccc([N+](=O)[O-])cc1)c1ccc(-c2ccccc2)cn1
[1]
  inhibition: 40.2%

## O=C(NCCc1ccncc1)c1coc(-c2ccccc2)n1
[1]
  inhibition: 38.7%

## O=C(NCCc1ccccc1Cl)c1coc(-c2ccccc2)n1
[1]
  inhibition: 51.4%

## COC(=O)c1ccc(O)c(NC(=O)COc2ccc(C34CC5CC(CC(C5)C3)C4)cc2)c1
[1]
  inhibition: 73.5%
HCCLM3
  HIF-1α accumulation inhibition (qualitative): Active
[2]
  CC50 at 48 h: > 50 µM

## Cc1cccc(C(=O)NCCc2ccncc2)n1
[1]
  inhibition: 36.4%

## Cc1nc(C(=O)NCCCc2ccccc2)cs1
[1]
  inhibition: 6.5%

## O=C(NCCc1ccccc1F)c1ccc(-c2cccc(O)c2)cn1
[1]
  inhibition: 0.3%

## O=C(NCCc1ccccc1Cl)c1nnc(-c2ccccc2)o1
[1]
  inhibition: 41.8%

## Cc1ccc(C(=O)NCCc2ccccc2Cl)cc1
[1]
  inhibition: 45.3%

## O=C(NCCc1ccncc1)c1ccc(-c2ccccc2)cc1
[1]
  inhibition: 42%

## O=C(NCCc1ccccc1Cl)c1cc(-c2ccccc2)ncn1
[1]
  inhibition: 56.7%

## COc1ccc(-c2ccc(C(=O)NCCc3ccccc3F)nc2)cc1
[1]
  inhibition: 45.6%

## O=C(NCCc1ccccc1Cl)c1ccc(-c2ccccc2)nc1
[1]
  inhibition: 45.1%

## O=C(NCCc1ccncc1)c1nnc(-c2ccccc2)o1
[1]
  inhibition: 67.3%
[2]
  CC50 at 48 h: > 50 µM

## N#Cc1ccccc1-c1ccc(C(=O)NCCc2ccccc2F)nc1
[1]
  inhibition: 62.7%
[2]
  CC50 at 48 h: > 50 µM

## O=C(NCCc1ccccn1)c1ccc(-c2ccccc2)cn1
[1]
  inhibition: 43.7%

## O=C(NCCc1ccccc1Cl)c1csc(-c2ccccc2)n1
[1]
  inhibition: 54.1%

## O=C(NCCc1ccccc1F)c1ccc(-c2ccsc2)cn1
[1]
  inhibition: 88.2%
[2]
  CC50 at 48 h: > 50 µM

## O=C(NCCc1cccnc1)c1ccc(-c2ccccc2)cn1
[1]
  inhibition: 44.5%

## Cc1ccc(C(=O)NCCc2ccncc2)o1
[1]
  inhibition: 12.8%

## O=C(NCCc1ccncc1)c1csc(-c2ccncc2)n1
[1]
  inhibition: 19.9%

## O=C(NCCc1ccccc1F)c1ccc(-c2ccccc2O)cn1
[1]
  inhibition: 43.6%

## O=C(NCCc1ccccc1Cl)c1ccc(-c2ccccc2)cn1
[1]
  inhibition: 68.4%
[2]
  CC50 at 48 h: > 50 µM

## N#Cc1cccc(-c2ccc(C(=O)NCCc3ccccc3F)nc2)c1
[1]
  inhibition: 44.5%

## Nc1ccc(CCNC(=O)c2ccc(-c3ccccc3)cn2)cc1
[1]
  inhibition: 60.2%
[2]
  CC50 at 48 h: > 50 µM

## O=C(NCCc1ccc(O)cc1)c1ccc(-c2ccccc2)cn1
[1]
  inhibition: 36.9%

## O=C(NCCc1ccc(Cl)cc1)c1ccc(-c2ccccc2)cn1
[1]
  inhibition: 58.2%

## O=C(NCCc1ccncc1)c1ccc(-c2ccccc2)cn1
[1]
  inhibition: 60.7%
[2]
  CC50 at 48 h: > 50 µM

## O=C(NCCc1ccccc1Cl)c1csc(-c2ccncc2)n1
[1]
  inhibition: 18.4%

## O=C(NCCc1ccccc1F)c1ccc(-c2ccncc2)cn1
[1]
  inhibition: 57.5%

## Cc1ccc(CCNC(=O)c2ccc(-c3ccccc3)cn2)cc1
[1]
  inhibition: 31.8%

## N#CC1(c2ccc(NC(=O)c3cccnc3NCc3ccncc3)cc2)CCCC1
Danio rerio
  Activity: Active

## O=C(NCCc1ccccc1F)c1ccc(-c2cccc(F)c2)cn1
[1]
  inhibition: 55.3%

## O=C(NCCc1ccncc1)c1ncc(-c2ccccc2)o1
[1]
  inhibition: 53.5%

## O=C(NCCc1ccncc1)c1nccc(-c2ccccc2)n1
[1]
  inhibition: 61.5%
[2]
  CC50 at 48 h: > 50 µM

## Cc1nc(C(=O)NCCc2ccccn2)cs1
[1]
  inhibition: 5.1%

## O=C(NCCc1ccccc1F)c1ccc(-c2ccccc2F)cn1
[1]
  inhibition: 83.8%
[2]
  CC50 at 48 h: > 50 µM

## O=C(NCCc1ccncc1)c1ccc(-c2ccccc2)nc1
[1]
  inhibition: 47.4%

## O=C(NCCc1ccccc1F)c1ccc(-c2ccco2)cn1
[1]
  inhibition: 57.2%

## O=C(NCCc1ccccc1Cl)c1csc(-c2cccnc2)n1
[1]
  inhibition: 21.6%

## Cc1nc(C(=O)NCc2ccccc2)cs1
[1]
  inhibition: 3.1%

## O=C(NCCc1ccccc1Cl)c1nc(-c2ccccc2)no1
[1]
  inhibition: 44.1%

## O=C(NCCc1ccccc1)c1ccc(-c2ccccc2)cn1
[1]
  inhibition: 82.2%
[2]
  CC50 at 48 h: > 50 µM

## O=C(NCCc1ccccc1Cl)c1noc(-c2ccccc2)n1
[1]
  inhibition: 40.5%

## O=C(NCCc1ccccc1F)c1ccc(-c2ccc(F)cc2)cn1
[1]
  inhibition: 41.2%

## O=C(NCCc1cccc(F)c1)c1ccc(-c2ccccc2)cn1
[1]
  inhibition: 58.7%

## O=C(NCCc1ccccc1F)c1ccc(-c2cccs2)cn1
[1]
  inhibition: 80%
[2]
  CC50 at 48 h: > 50 µM

## Cc1nc(C(=O)NCCc2ccccc2)cs1
[1]
  inhibition: 21.2%
HCCLM3
  HIF-1α accumulation inhibition (qualitative): Active

## O=C(NCCc1ccncc1)c1csc(-c2ccccc2)n1
[1]
  inhibition: 48.7%

## O=C(NCCc1ccncc1)c1csc(-c2cccnc2)n1
[1]
  inhibition: 33.9%

## N#Cc1ccc(-c2ccc(C(=O)NCCc3ccccc3F)nc2)cc1
[1]
  inhibition: 13.1%

## O=C(NCCc1ccccc1Cl)c1ncc(-c2ccccc2)o1
[1]
  inhibition: 52.3%

## O=C(NCCc1ccncc1)c1noc(-c2ccccc2)n1
[1]
  inhibition: 49.7%

## O=C(NCCc1cccc(Cl)c1)c1ccc(-c2ccccc2)cn1
[1]
  inhibition: 64.6%
[2]
  CC50 at 48 h: > 50 µM

## Cc1nc(C(=O)NCCc2cccc(Cl)c2)cs1
[1]
  inhibition: 1.2%

## O=C(NCCc1ccccc1F)c1ccc(-c2ccoc2)cn1
[1]
  inhibition: 73.4%
HCCLM3
  HIF-1α accumulation inhibition (qualitative): Active
[2]
  CC50 at 48 h: > 50 µM

## Cc1nc(C(=O)NCCc2ccc(Cl)cc2)cs1
[1]
  inhibition: 0.6%

## Cc1cccc(C(=O)NCCc2ccccc2Cl)n1
[1]
  inhibition: 37.3%

## Cc1ccc(C(=O)NCCc2ccccc2Cl)o1
[1]
  inhibition: 17.4%

## COc1cccc(-c2ccc(C(=O)NCCc3ccccc3F)nc2)c1
[1]
  inhibition: 53.8%

## O=C(NCCc1ccccc1F)c1ccc(-c2ccc(O)cc2)cn1
[1]
  inhibition: 33.2%

## O=C(NCCc1ccccc1F)c1ccc(-c2cn[nH]c2)cn1
[1]
  inhibition: 29.5%
HCCLM3
  HIF-1α accumulation inhibition (qualitative): Active

## O=C(NCCc1ccccc1Cl)c1ccc(-c2ccccc2)cc1
[1]
  inhibition: 77.2%
[2]
  CC50 at 48 h: > 50 µM
